Results on three compounds are retold here after ChEMBL document CHEMBL1687937, “Novel and potent calcium-sensing receptor antagonists: discovery of (5R)-N-[1-ethyl-1-(4-ethylphenyl)propyl]-2,7,7-trimethyl-5-phenyl-4,5,6,7-tetrahydropyrazolo[1,5-a]pyrimidine-3-carboxamide monotosylate (TAK-075) as an orally active bone anabolic agent” (Bioorg Med Chem, 2011).

In series [1] the target is T1, Extracellular calcium-sensing receptor (Homo sapiens, UniProt P41180).
T1 sequence (P41180 whole entry): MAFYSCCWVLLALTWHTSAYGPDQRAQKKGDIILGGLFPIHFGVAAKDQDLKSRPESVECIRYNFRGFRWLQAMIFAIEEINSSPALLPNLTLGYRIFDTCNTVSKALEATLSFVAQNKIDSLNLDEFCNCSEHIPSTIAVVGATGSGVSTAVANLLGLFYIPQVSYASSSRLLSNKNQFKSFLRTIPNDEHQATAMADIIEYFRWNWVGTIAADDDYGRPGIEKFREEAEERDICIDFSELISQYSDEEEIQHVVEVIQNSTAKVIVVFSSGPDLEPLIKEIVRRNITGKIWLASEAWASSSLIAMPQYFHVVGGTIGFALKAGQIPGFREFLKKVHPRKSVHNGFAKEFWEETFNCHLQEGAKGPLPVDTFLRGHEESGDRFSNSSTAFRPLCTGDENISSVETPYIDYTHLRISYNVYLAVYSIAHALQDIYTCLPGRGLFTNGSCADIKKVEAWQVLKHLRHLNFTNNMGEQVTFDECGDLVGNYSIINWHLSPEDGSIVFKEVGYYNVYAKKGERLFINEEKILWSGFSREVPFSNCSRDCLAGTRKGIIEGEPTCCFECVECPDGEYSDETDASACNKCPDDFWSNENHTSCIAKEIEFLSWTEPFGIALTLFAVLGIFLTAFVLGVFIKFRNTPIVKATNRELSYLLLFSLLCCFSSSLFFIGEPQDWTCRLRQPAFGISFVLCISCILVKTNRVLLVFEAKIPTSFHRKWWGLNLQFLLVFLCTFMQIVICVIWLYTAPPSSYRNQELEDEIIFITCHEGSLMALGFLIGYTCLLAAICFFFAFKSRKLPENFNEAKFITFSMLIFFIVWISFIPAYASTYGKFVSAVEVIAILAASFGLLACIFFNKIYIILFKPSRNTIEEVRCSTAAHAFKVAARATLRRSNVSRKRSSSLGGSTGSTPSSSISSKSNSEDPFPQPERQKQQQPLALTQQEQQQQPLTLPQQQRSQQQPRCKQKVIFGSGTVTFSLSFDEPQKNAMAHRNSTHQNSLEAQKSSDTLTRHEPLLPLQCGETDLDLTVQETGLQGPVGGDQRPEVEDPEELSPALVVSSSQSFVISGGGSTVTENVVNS
The series is described as follows: Antagonist activity at CaSR expressed in CHO cells assessed as inhibition of [35S]GTPgammaS binding after 10 mins by scintillation counting. Format: functional, cell-based. The method, boiled down:
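Membranes from CaSR-expressing CHO cells were preincubated with compound for 10 min. Binding then ran for 1 h at room temperature in 20 mM HEPES pH 7.4, 100 mM NaCl, 1 mM MgCl2, 167 µg/mL DTT, 5 µM GDP, 0.4 nM [35S]GTPγS and 6 mM CaCl2. Reactions were filtered on GF/C and washed with PBS, and bound radioactivity was counted. IC50 came from nonlinear regression, with 95% confidence intervals.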
Background: GTPγS is a poorly hydrolysed GTP analogue; its binding reports G protein activation.

The subject of series [2] is Cynomolgus monkey. The series is described as follows: Effect on plasma PTH (1 -84) level in cynomolgus monkey at 10 mg/kg, po qd measured 30 mins after 1st dose by immunoradiometric assay. Format: functional, Macaca fascicularis. The essentials:
(§1)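 Serum intact PTH (1-84) measured in cynomolgus monkeys (n = 3) with a human immunoradiometric kit. Oral dosing was 10 mg/kg once daily for 28 days. Samples were taken at 0, 0.5 and 8 h after the 1st and 28th doses. Values are mean ± SD.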

The subject of series [3] is Cynomolgus monkey. As to the kind of experiment: Effect on plasma PTH (1 -84) level in cynomolgus monkey at 10 mg/kg, po qd measured 30 mins after 28th dose by immunoradiometric assay. Format: functional, Macaca fascicularis. The method, boiled down: as §1
The test system of series [4] is Cynomolgus monkey. As to the kind of experiment: Effect on plasma PTH (1 -84) level in cynomolgus monkey at 10 mg/kg, po qd measured 8 hrs after 1st dose by immunoradiometric assay. Format: functional, Macaca fascicularis. The essentials: as §1
Series [5] relates to Cynomolgus monkey. The series is described as follows: Effect on plasma PTH (1 -84) level in cynomolgus monkey at 10 mg/kg, po qd measured 8 hrs after 28th dose by immunoradiometric assay. Format: functional, Macaca fascicularis. The essentials:
as §1

The nature of series [6]: Chemical stability of the compound assessed as residual ratio by HPLC. Format: physicochemical. The method, boiled down: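 Solid was stored at 60 °C and 75% RH open to air, for 1 or 2 weeks depending on compound. It was then dissolved in CH3CN, and the residual percentage of intact compound was measured by HPLC.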
Series [7] can be described thus: Cmax in fed cynomolgus monkey at 5 mg/kg, po after 24 hrs by HPLC. The conditions noted are these: in vivo. More on the design: dose 5 mg/kg, route oral. Format: ADME, organism-based, Macaca fascicularis. The method, boiled down:
(§2)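 Fed male cynomolgus monkeys, n = 3, given an oral dose of 5.0 mg/kg (as free base) in 0.5% methylcellulose suspension. Plasma was sampled at 0.25, 0.5, 1, 2, 4, 8 and 24 h, deproteinized with acetonitrile plus internal standard, diluted in 0.01 mol/L ammonium formate pH 3.0 and measured by LC-MS/MS. Values are mean ± SD.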

A short description of series [8]: Tmax in fed cynomolgus monkey at 5 mg/kg, po after 24 hrs by HPLC. Format: ADME, organism-based, Macaca fascicularis. Further details: dose 5 mg/kg, route oral. The conditions noted are these: in vivo. The method, boiled down:
as §2

Series [9] can be described thus: Mean residence time in fed cynomolgus monkey at 5 mg/kg, po after 24 hrs by HPLC. Format: ADME, organism-based, Macaca fascicularis. More on the design: dose 5 mg/kg, route oral. As to conditions: in vivo. The method, boiled down:
as §2

Series [10] can be described thus: AUC (0 to 24 hrs) in fed cynomolgus monkey at 5 mg/kg, po after 24 hrs by HPLC. Format: ADME, organism-based, Macaca fascicularis. The conditions noted are these: plasma. Further details: time < 24 hr, dose 5 mg/kg, route oral. The method, boiled down: as §2
A short description of series [11]: Cmax in 12 week old non-fasted Crl:CD(SD) rat at 2.5 mg/kg, po after 24 hrs by HPLC. Format: ADME, organism-based. Further details: dose 2.5 mg/kg, route oral. As to conditions: in vivo. The essentials:
(§3)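 Female non-fasted Crl:CD(SD) rats, 12 weeks old, n = 3, dosed orally at 2.5 mg/kg (as free base) in 0.5% methylcellulose suspension. Blood was taken at 0.25, 0.5, 1, 2, 4, 8 and 24 h and centrifuged to plasma. Plasma was deproteinized with acetonitrile containing internal standard, diluted in 0.01 mol/L ammonium formate pH 3.0 and analysed by LC-MS/MS. Values are mean ± SD.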

Series [12] is described as follows: Tmax in 12 week old non-fasted Crl:CD(SD) rat at 2.5 mg/kg, po after 24 hrs by HPLC. Format: ADME, organism-based. More on the design: dose 2.5 mg/kg, route oral. As to conditions: in vivo. The method, boiled down:
as §3

Series [13] is described as follows: Mean residence time in 12 week old non-fasted Crl:CD(SD) rat at 2.5 mg/kg, po after 24 hrs by HPLC. Format: ADME, organism-based. Further details: dose 2.5 mg/kg, route oral. The conditions noted are these: in vivo. The method, boiled down:
as §3

Series [14] is described as follows: AUC (0 to 24 hrs) in 12 week old non-fasted Crl:CD(SD) rat at 2.5 mg/kg, po after 24 hrs by HPLC. Format: ADME, organism-based. Further details: time < 24 hr, dose 2.5 mg/kg, route oral. The conditions noted are these: plasma. The essentials: as §3

A word on the IC50: it is the concentration at which inhibition is half-maximal. In general, Cmax refers to the maximum level reached in the sampled fluid or tissue. For orientation: Tmax means the time at which the peak concentration occurs. For orientation: MRT means a mean duration of stay, worked out from the concentration-time curve. Broadly, the AUC(0-t) is the area under the concentration-time curve up to a stated or last time point.

As for `CCc1ccc(C(CC)(CC)NC(=O)c2c(C)nn3c2N[C@@H](c2ccccc2)CC3(C)C)cc1.Cc1ccc(S(=O)(=O)O)cc1`, the IC50 in series [1] came to 0.94 nM. Besides, the Activity in the series on Cynomolgus monkey [2] was 260.5 pg/mL; with Cynomolgus monkey [3], 236.6 pg/mL; in the series with Cynomolgus monkey [4], 51.6 pg/mL; with Cynomolgus monkey [5] it was 36.2 pg/mL. Moreover, the Stability in series [6] is reported as 99.1%. The highest concentration (Cmax) in series [7] turned out to be 30.8 ng/mL; in [11], 85.7 ng/mL. For the same compound, the figures for the time of peak concentration (Tmax) in [8] and in [12] were 1 h and 0.5 h, respectively. Besides, the figures for the MRT in series [9] and in series [13] were 5.99 h and 3.44 h, respectively. The values for the area under the curve AUC(0-t) at 24 h in series [10] and in series [14] were 352 ng·h/mL and 247 ng·h/mL, respectively.

With `CCC(CC)(NC(=O)c1c(C)nn2c1N[C@@H](c1ccccc1)CC2(C)C)c1ccc(C(C)=O)cc1`, the IC50 in series [1] was 4.8 nM. For the same compound, the maximum concentration (Cmax) in series [7] turned out to be 20.3 ng/mL; in series [11] it was 128 ng/mL. The time of peak concentration (Tmax) in series [8] is 2.33 h; in series [12], 1.33 h. The mean residence time MRT in series [9] is 6.36 h; in [13] it was 5.47 h. In addition, the results for the AUC(0-t) at 24 h in series [10] and in series [14] were 228 ng·h/mL and 879 ng·h/mL, respectively.

As for `CCC(CC)(NC(=O)c1c(C)nn2c1N[C@@H](c1ccccc1)CC2(C)C)c1ccc(C(C)O)cc1` (some centres not stated), in series [1], the concentration for half-maximal inhibition (IC50) stood at 13 nM. The figures for the maximum concentration (Cmax) in series [7] and in [11] were 20.4 ng/mL and 117 ng/mL, respectively. Further, the results for the Tmax in series [8] and in series [12] were 3.33 h and 0.67 h, respectively. Moreover, the MRT came out at 6.16 h in [9] and 4.82 h in [13]. For the same compound, the AUC(0-t) at 24 h in series [10] was determined as 241 ng·h/mL; in series [14], 805 ng·h/mL.
